Measurements pooled from the literature.
Protocols differ between the studies behind these lines.
Matrix: plasma

Compound | system | setting | quantity | value
Cl.Clc1ccc2c(c1)nc(N1CCNCC1)n2Cc1ccccc1 | rat | oral, 5 mg/kg | AUC | 1.5 µM·h
CCc1cc(C(=O)NC)c2nccc(N3CCc4c(cc(Cn5ccnc5)cc4-c4cn(C)nc4C(F)(F)F)C3=O)c2c1 | male Sprague-Dawley rat | oral, 100 mg/kg, single dose | AUC(0-t) | 37200 ng·h/mL
Cc1noc(-c2cc3cc(-c4nc(C(=O)NCc5ccncc5)[nH]c4C)ccc3[nH]2)n1 | Sprague-Dawley rat | oral, 10 mg/kg | AUC | 11.1 µM·h
Oc1c(Br)cc(Cl)c2cccnc12 | Sprague-Dawley rat | oral, 20 mg/kg | AUC(0-inf) | 4500 ng·h/mL
N#Cc1[nH]nnc1-c1cc(Cl)cc(/C=C/c2cccc(C(F)(F)F)c2)c1 | male Sprague-Dawley rat | oral, 10 mg/kg | AUC | 16700 ng·h/mL
N#Cc1ccc(Nc2nc(N)cc(Oc3c(F)cc(-c4ccc(C#N)cc4)cc3F)n2)cc1 | Sprague-Dawley rat | oral, 5 mg/kg | AUC | 100 ng·h/mL
CCNC(=O)c1nc(-c2ccc3[nH]c(-c4nc(C)no4)cc3c2)c(C)[nH]1 | Sprague-Dawley rat | oral, 10 mg/kg | AUC | 10.3 µM·h
COc1cc2c3c(n(CCCN4CCOCC4)c(=O)c2cc1OC)-c1cc2c(cc1C3=O)OCO2 | female Fischer 344 rat | intravenous, 24 mg/m², single dose | AUC(0-inf) | 806 ng·h/mL
C=CC(=O)N1CC2CC(n3nc(-c4ccc(C(=O)Nc5ccccn5)cc4)c4c(N)ncnc43)CC2C1 (centres unmarked) | male Wistar rat | oral, 300 mg/kg | AUC(0-t) | 80700 ng·h/mL
N#Cc1[nH]nnc1-c1cccc(-c2cc(F)cc(C(F)(F)F)c2)c1 | male Sprague-Dawley rat | oral, 10 mg/kg | AUC | 68200 ng·h/mL
CCOC(=O)[C@@]12C[C@@H]1[C@@H](n1ccc3c(NC)nc(C#Cc4ccc(Cl)s4)nc31)[C@H](O)[C@@H]2O | male Sprague-Dawley rat | oral, 1 mg/kg | AUC(0-inf) | 38.2 ng·h/mL
